From PubChem
Compounds with a hit are over-represented: about 1.9% of the library has one in this group of screens.
EBI2 block = blocks human EBI2 receptor beta-arrestin signaling; EBI2 beta-arrestin recruitment, luminescence, 7a,25-OHC stimulated; inhibition, % at 5 µM; 360,000 compounds, 0.81% hits; AID 651636; in the data active = inhibition above about 38%;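 note: enzyme fragment complementation signal reports receptor beta-arrestin coupling in cells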
Target sequence (P32249 whole entry, looked up, the tested form may be a part): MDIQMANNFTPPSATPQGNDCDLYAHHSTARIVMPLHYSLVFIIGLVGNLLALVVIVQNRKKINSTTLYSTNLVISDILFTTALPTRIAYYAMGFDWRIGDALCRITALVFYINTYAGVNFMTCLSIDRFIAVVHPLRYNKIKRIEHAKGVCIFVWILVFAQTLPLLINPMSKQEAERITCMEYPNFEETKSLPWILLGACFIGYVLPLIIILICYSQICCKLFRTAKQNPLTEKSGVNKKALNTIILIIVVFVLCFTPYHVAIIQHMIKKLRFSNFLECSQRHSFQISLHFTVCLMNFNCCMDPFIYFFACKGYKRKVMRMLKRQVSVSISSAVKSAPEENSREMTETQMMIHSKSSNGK
H9c2 TAG inh = reduces triacylglycerol accumulation in H9c2 cells; Nile Red lipid (TAG) fluorescence; cells loaded with 200 µM oleic acid; inhibition, % at 12.5 µM; 230,000 compounds, 0.66% hits; AID 651582;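 active = pattern-corrected inhibition of lipid staining of at least 50% with the nuclear-stain viability signal not falling by more than 50%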
APJ agonist = activates the human apelin receptor APJ; CHO-K1 APJ PathHunter beta-arrestin, luminescence; 0% DMSO wells, 100% apelin; AID 2520; 330,000 compounds, 0.11% hits; activation, % at 20 µM;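 active = activation more than six SD over the plate average, tested at 20 µM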
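Material: engineered CHO-K1 APJ arrestin reporter cells; amount: 1000 CHO-K1 reporter cells seeded per well; incubation: compound stimulation 90 min at 25 °C, detection 60 min; signal: luminescent beta-gal fragment complementation, chemiluminescent substrate; read-out basis: APJ agonist activity; controls: DMSO-only wells as negative, 10 nM Apelin-13 as positive control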
CXCR6 block = CXCR6 (human) receptor inhibition; CHO-K1 PathHunter CXCR6 beta-arrestin, luminescence; inhibition, % at 20 µM; 360,000 compounds, 0.36% hits; AID 602244; in the data active = inhibition above about 34%, passing the limit was not always enough;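 note: antagonist mode with CXCL16 agonist at 10 nM final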
CCR6 antag = blocks CCL20-driven beta-arrestin recruitment at human CCR6; AID 493098; 340,000 compounds, 0.49% hits; inhibition, % at 20 µM; P51684; CHO-K1 CCR6 PathHunter beta-arrestin, luminescence, CCL20-stimulated;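 active = compounds whose inhibition of the agonist-driven luminescence signal at 20 µM reaches about 50%, limit read from the data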;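 note: cells stimulated with CCL20 at 14 nM final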
APJ antagonist = APJ receptor antagonism | 330,000 compounds, 0.32% hits | CHO-K1 APJ beta-arrestin complementation, luminescence | inhibition, % at 20 µM | P35414 | AID 2521;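 active = inhibition above about 40% at 20 µM, limit read from the data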;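 note: cells challenged with 10 nM apelin-13 agonist together with compound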
APJ ag confirm = APJ receptor agonism confirmation. activation, % at 20 µM. shares compounds with APJ agonist. CHO-K1 APJ PathHunter beta-arrestin, luminescence. 310 compounds, 10% hits;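 active = activation above 40%, taking the highest of four retests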
Hits are given with their value.

For COc1ccc2noc3c2c1C(=O)c1ccccc1-3 the results were EBI2 block inactive, H9c2 TAG inh inactive, APJ agonist 21.4, CXCR6 block inactive, CCR6 antag inactive, APJ antagonist inactive and APJ ag confirm inactive.
Screening Cc1nc2ccc(NC(=O)c3cc(Cl)ccn3)cc2s1 returned EBI2 block inactive, APJ agonist inactive, CXCR6 block inactive, CCR6 antag inactive and APJ antagonist inactive.
`OCCOCCN1CCN(C2=Nc3ccccc3Sc3ccccc32)CC1` gave EBI2 block inactive, H9c2 TAG inh inactive, APJ agonist inactive, CXCR6 block inactive, CCR6 antag inactive and APJ antagonist inactive.
Screening CC(=O)N1CCN(S(=O)(=O)c2cccc(C(=O)NCCC3=CCCCC3)c2)CC1 returned EBI2 block inactive, H9c2 TAG inh inactive, APJ agonist inactive, CXCR6 block inactive, CCR6 antag inactive and APJ antagonist inactive.
`C=CCn1c(SCC(=O)N2CCN(c3ccccc3)CC2)nc2c([nH]c3ccccc32)c1=O` gave EBI2 block inactive, APJ agonist 65.2, CXCR6 block inactive, CCR6 antag inactive, APJ antagonist inactive and APJ ag confirm inactive.
`COc1cc(/C=N/NC(=S)NCCN2CCOCC2)ccc1O` gave EBI2 block inactive, APJ agonist inactive, CXCR6 block inactive, CCR6 antag inactive and APJ antagonist inactive.
For COC(=O)c1ccc(/C=C/C(=O)OCC(=O)Nc2sccc2C(N)=O)cc1 the results were EBI2 block inactive, H9c2 TAG inh inactive, APJ agonist 31.1, CXCR6 block inactive, CCR6 antag inactive, APJ antagonist inactive and APJ ag confirm 46.7.
Screening COc1ccc(-c2n(Cc3ccccc3)c3ccccc3[n+]2Cc2ccccc2)cc1 returned EBI2 block inactive, H9c2 TAG inh inactive, APJ agonist inactive, CXCR6 block inactive, CCR6 antag inactive and APJ antagonist inactive.
`CC(C)CCN1CCC[C@]2(N[C@H](c3ccc(C(F)(F)F)cc3)[C@@H]3C(=O)N(Cc4ccccc4)C(=O)[C@@H]32)C1=O` gave EBI2 block inactive, H9c2 TAG inh inactive and CXCR6 block inactive.
Screening Cc1ccccc1-n1nnnc1SCC(=O)NCC1(N2CCOCC2)CCCCC1 returned EBI2 block inactive, H9c2 TAG inh inactive, APJ agonist inactive, CXCR6 block inactive, CCR6 antag inactive and APJ antagonist inactive.
CC(=O)O[C@@H]1C[C@@]2(C)[C@@H](CC[C@H]2[C@@H](C)/C=C\CC(C)C)C2=C[C@@H](O)[C@@]3(O)C[C@@H](O)[C@H](O)C[C@]3(CO)[C@]21O was read as EBI2 block inactive and CXCR6 block inactive.
CN(C)c1ccc2nc3ccc(=O)cc-3sc2c1 was read as EBI2 block inactive, H9c2 TAG inh inactive and CXCR6 block inactive.
COc1cc(/C=C(/C#N)c2nc3ccccc3[nH]2)ccc1OCC(=O)Nc1ccccc1C(C)C was read as EBI2 block inactive, APJ agonist 28.7, CXCR6 block inactive, CCR6 antag inactive, APJ antagonist inactive and APJ ag confirm inactive.
For C=C(C)COc1ccc(-c2nc(N)ncc2-c2ccc(OC)c(OC)c2)c(O)c1 the results were EBI2 block inactive, APJ agonist inactive, CXCR6 block inactive, CCR6 antag inactive and APJ antagonist inactive.
`CC(=O)Nc1ccc(OCC(=O)Nc2ccc(Cl)c(S(=O)(=O)N3CCOCC3)c2)cc1` gave EBI2 block inactive, H9c2 TAG inh inactive, APJ agonist 17.3, CXCR6 block inactive, APJ antagonist inactive and APJ ag confirm inactive.
Cc1ccc(C2=NOC(=O)/C2=C\c2ccccc2)cc1 was read as EBI2 block inactive, H9c2 TAG inh inactive, APJ agonist inactive, CXCR6 block inactive, CCR6 antag inactive and APJ antagonist inactive.
Screening CC(=O)NC(CC(=O)NNC(=O)c1cc2ccccc2cc1O)c1ccccc1 (centres undefined) returned EBI2 block inactive, APJ agonist 29.9, CXCR6 block inactive, CCR6 antag inactive, APJ antagonist inactive and APJ ag confirm inactive.
